Test results: ChEMBL document CHEMBL2417400, “Discovery of a novel 5-carbonyl-1H-imidazole-4-carboxamide class of inhibitors of the HIV-1 integrase-LEDGF/p75 interaction” (Bioorg Med Chem, 2013)

Key:
[1] = Cytotoxicity against human MT4 cells; assay type: cell-based
[2] = test system: Human immunodeficiency virus 1; experiment: Antiviral activity against HIV1 infected in human MT4 cells assessed as virus-induced cytopathic effect by MTT assay; assay type: functional, organism-based; conditions: Human immunodeficiency virus 1, MT4
[3] = Inhibition of recombinant His6-tagged HIV-1 integrase binding to FLAG-tagged LEDGF/p75 (unknown origin) interaction expressed in Escherichia coli BL21(DE3) at 20 uM treated 30 mins before LEDGF/p75 addition measured after 60 mins by quench assay
Summary of the method: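 Emission-quench counter-screen run like the IN–LEDGF/p75 AlphaScreen, with FLAG-tagged GST (500 nM final) instead of both proteins. Same buffer, Ni-chelate donor and anti-FLAG acceptor beads, 1 h at 30 °C, acceptor emission read. Reported as percent inhibition at a single compound concentration.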

[4] = biological target: T1, Human immunodeficiency virus type 1 integrase (Human immunodeficiency virus 1, UniProt Q7ZJM1); experiment: Inhibition of recombinant His6-tagged HIV-1 integrase 3' strand transfer activity
[5] = biological target: T1, Human immunodeficiency virus type 1 integrase; experiment: Inhibition of recombinant His6-tagged HIV-1 integrase 3' processing activity
[6] = Inhibition of recombinant His6-tagged HIV-1 integrase binding to FLAG-tagged LEDGF/p75 (unknown origin) interaction expressed in Escherichia coli BL21(DE3) treated 30 mins before LEDGF/p75 addition measured after 60 mins by AlphaScreen assay
Summary of the method: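 His6-IN (300 nM final) with compound for 30 min at 4 °C. FLAG-LEDGF/p75 (300 nM final) added for 60 min at 4 °C. Ni-chelate donor and anti-FLAG acceptor beads added, 1 h at 30 °C, light exposure minimized. Acceptor emission read. IC50 is the 50% inhibition of the interaction.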

T1 sequence (Q7ZJM1 whole entry): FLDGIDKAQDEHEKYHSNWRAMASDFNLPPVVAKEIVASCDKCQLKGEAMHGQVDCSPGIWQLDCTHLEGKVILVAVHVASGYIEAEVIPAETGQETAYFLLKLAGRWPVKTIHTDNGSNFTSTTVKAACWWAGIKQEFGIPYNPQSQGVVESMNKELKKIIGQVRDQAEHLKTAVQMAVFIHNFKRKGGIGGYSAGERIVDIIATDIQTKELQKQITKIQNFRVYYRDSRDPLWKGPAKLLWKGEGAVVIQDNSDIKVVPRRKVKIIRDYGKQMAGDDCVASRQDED

SMILES	CC50 [1]	EC50 [2]	inhibition [3]	IC50 [4]	IC50 [5]	IC50 [6]
O=C(Nc1ccccc1O)c1nc[nH]c1C(=O)N1CCC(O)CC1	> 20 µM	> 20 µM	< 50%	> 20 µM	> 20 µM	> 20 µM
O=C(Nc1ccccc1)c1nc[nH]c1C(=O)O	> 20 µM	> 20 µM	< 50%	> 20 µM	> 20 µM	6 µM
O=C(Nc1ccc(F)cc1)c1nc[nH]c1C(=O)O	> 20 µM	> 20 µM	< 50%	> 20 µM	> 20 µM	10 µM
Cc1ccc(NC(=O)c2[nH]cnc2C(=O)NN)cc1	> 20 µM	> 20 µM	< 50%	> 20 µM	> 20 µM	16 µM
O=C(Nc1ccc([N+](=O)[O-])cc1)c1nc[nH]c1C(=O)O	> 20 µM	> 20 µM	< 50%	> 20 µM	> 20 µM	5.3 µM
O=C(Nc1ccccn1)c1nc[nH]c1C(=O)N1CCC(O)CC1	> 20 µM	> 20 µM	< 50%	> 20 µM	> 20 µM	> 20 µM
CNC(=O)c1[nH]cnc1C(=O)Nc1ccccn1	> 20 µM	> 20 µM	< 50%	> 20 µM	> 20 µM	> 20 µM
O=C(Nc1ccccn1)c1nc[nH]c1C(=O)O	> 20 µM	> 20 µM	< 50%	> 20 µM	> 20 µM	13 µM
O=C(Nc1ccccc1O)c1nc[nH]c1C(=O)N1CCOCC1	> 20 µM	> 20 µM	< 50%	> 20 µM	> 20 µM	> 20 µM
NNC(=O)c1[nH]cnc1C(=O)Nc1ccccn1	> 20 µM	> 20 µM	< 50%	> 20 µM	> 20 µM	0.4 µM
O=C(Nc1ccccc1O)c1nc[nH]c1C(=O)N1CCNCC1	> 20 µM	> 20 µM	< 50%	> 20 µM	> 20 µM	> 20 µM
O=C(Nc1ccccn1)c1nc[nH]c1C(=O)N1CCNCC1	> 20 µM	> 20 µM	< 50%	> 20 µM	> 20 µM	> 20 µM
O=C(Nc1ccccn1)c1nc[nH]c1C(=O)N1CCOCC1	> 20 µM	> 20 µM	< 50%	> 20 µM	> 20 µM	> 20 µM
Nc1ccc(NC(=O)c2nc[nH]c2C(=O)O)cc1	> 20 µM	> 20 µM	< 50%	> 20 µM	> 20 µM	1 µM
O=C(NCc1ccc(F)cc1)c1nc[nH]c1C(=O)O	> 20 µM	> 20 µM	< 50%	> 20 µM	> 20 µM	> 20 µM
COC(=O)c1[nH]cnc1C(=O)Nc1ccc(F)cc1	> 20 µM	> 20 µM	< 50%	> 20 µM	> 20 µM	> 20 µM
